Measurements as given in ChEMBL document CHEMBL1127559, “Syntheses and anticholinesterase activity of tetrahydrobenzazepine carbamates” (J Med Chem, 1994).

Assays:
[1] = species: Mus musculus; test: Minimal dose to produce side effects was determined for salivation in mice; format: functional
Summary of the method: (§1)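 Mice fasted overnight, dosed ip or po at 10 mL/kg and housed singly in novel cages. Salivation, tremor and diarrhea each scored on a 5-point scale at 15, 30 and 60 min post-dose. Value is the minimal dose producing the sign.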

[2] = species: Mus musculus; test: Minimal dose to produce side effects was determined for diarrhea in mice; format: functional; summary of the method: as §1
[3] = species: Mus musculus; test: Minimal dose to produce side effects was determined for tremor in mice; format: functional; summary of the method: as §1
[4] = species: Mus musculus; test: Minimal dose to produce side effects was determined for tremor; format: functional; summary of the method: as §1
[5] = biological target: Acetylcholinesterase (Homo sapiens, UniProt P22303); test: In vitro inhibitory activity against human acetylcholinesterase; format: functional
[6] = Lethal dose was measured at 24 hour in mice following intraperitoneal administration.; format: toxicity, organism-based; settings: mouse, in vivo, ip
Summary of the method: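 Mice fasted overnight and dosed ip at 10 mL/kg, then housed singly in novel cages. Lethality scored over 24 h using at least four dose levels with nine animals per dose. LD50 calculated by Spearman-Karber.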

[7] = species: Mus musculus; test: Minimal dose to produce side effects was determined for diarrhea; format: functional; summary of the method: as §1
[8] = species: Mus musculus; test: Minimal dose to produce side effects was determined for salivation; format: functional; summary of the method: as §1

Chain of Acetylcholinesterase (P22303 whole entry): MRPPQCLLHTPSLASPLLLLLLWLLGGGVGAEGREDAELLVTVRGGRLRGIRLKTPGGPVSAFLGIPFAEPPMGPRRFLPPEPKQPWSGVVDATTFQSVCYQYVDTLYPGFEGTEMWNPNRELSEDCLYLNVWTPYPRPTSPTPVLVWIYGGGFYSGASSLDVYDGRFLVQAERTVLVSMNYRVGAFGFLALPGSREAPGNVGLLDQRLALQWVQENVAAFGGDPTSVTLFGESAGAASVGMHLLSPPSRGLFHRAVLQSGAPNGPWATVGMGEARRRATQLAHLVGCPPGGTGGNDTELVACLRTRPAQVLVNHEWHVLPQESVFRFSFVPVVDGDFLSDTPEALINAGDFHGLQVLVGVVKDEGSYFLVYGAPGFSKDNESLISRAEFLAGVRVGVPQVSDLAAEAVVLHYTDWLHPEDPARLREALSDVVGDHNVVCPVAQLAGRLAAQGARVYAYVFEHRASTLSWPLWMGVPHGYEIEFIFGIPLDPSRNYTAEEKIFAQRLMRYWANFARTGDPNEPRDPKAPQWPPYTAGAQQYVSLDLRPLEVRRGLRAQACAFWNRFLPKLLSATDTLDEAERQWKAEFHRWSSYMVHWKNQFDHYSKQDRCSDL

| Structure (SMILES) | Dose [1] | Dose [2] | Dose [3] | Dose [4] | IC50 [5] | LD50 at 24 h [6] | Dose [7] | Dose [8] |
| --- | --- | --- | --- | --- | --- | --- | --- | --- |
| CNC(=O)Oc1ccc2c(c1)[C@]1(C)CCN(C)[C@@H]1N2C [PHYSOSTIGMINE] | 0.32 mg/kg | 0.32 mg/kg | 0.32 mg/kg |  |  |  |  |  |
| CCCCCCCNC(=O)Oc1ccc2c(c1)C1(C)CCN(CC)C2C1 (stereo unspecified) |  |  |  | 1.8 mg/kg | 0.159 µM | 4 mg/kg | 1 mg/kg |  |
| CCCCNC(=O)Oc1ccc2c(c1)C1CCN(CC)C2C1 (stereo unspecified) |  |  |  |  | 0.206 µM |  |  |  |
| CCCCCCNC(=O)Oc1ccc2c(c1)C1CCN(CC)C2C1 (stereo unspecified) |  |  |  | 3.2 mg/kg | 0.125 µM | 9 mg/kg | 1.8 mg/kg | 3.2 mg/kg |
| CCCCCCNC(=O)Oc1ccc2c(c1)C1(C)CCN(CC)C2C1 (stereo unspecified) |  |  |  |  | 0.133 µM | 9 mg/kg |  |  |
| CCCCCCNC(=O)Oc1ccc2c(c1)C1CCN(C)C2C1 (stereo unspecified) |  |  |  | 3.2 mg/kg |  | 6 mg/kg |  | 5.6 mg/kg |
| CCCCCCCNC(=O)Oc1ccc2c(c1)C1CCN(CC)C2C1 (stereo unspecified) |  |  |  | 17.8 mg/kg | 0.169 µM | 22 mg/kg | 3.2 mg/kg | 17.8 mg/kg |
| CCCCCCNC(=O)Oc1ccc2c(c1)[C@]1(C)CCN(CC)[C@@H]1C2 |  |  |  | 3.2 mg/kg |  | 4 mg/kg | 1.8 mg/kg | 3.2 mg/kg |
| CCCCCCCNC(=O)Oc1ccc2c(c1)[C@]1(C)CCN(C)[C@@H]1N2C [EPTASTIGMINE] |  |  |  | 10 mg/kg |  |  | 1.8 mg/kg | 10 mg/kg |
| CCCCCCCNC(=O)Oc1ccc2c(c1)C1CCN(C)C2C1 (stereo unspecified) |  |  |  | 10 mg/kg | 0.143 µM | 18 mg/kg |  | 10 mg/kg |
| CCN1CCC2CC1c1ccc(OC(=O)NC)cc12 (stereo unspecified) |  |  |  |  | 0.171 µM | 1 mg/kg |  |  |
